Results from ChEMBL document CHEMBL5705888, “Substrate specificity and inhibitors of LRRK2, a protein kinase mutated in Parkinson's disease” (Biochem J, 2009).

Tests used:
[1] = biological target: T1, NUAK family SNF1-like kinase 1 (Homo sapiens) (UniProt O60285); test: Inhibition of NUAK1 (unknown origin) at 1 uM incubated for 30 mins in presence of [gamma-33P]ATP by multidrop micro reagent based assay relative to control
T1 sequence (whole entry): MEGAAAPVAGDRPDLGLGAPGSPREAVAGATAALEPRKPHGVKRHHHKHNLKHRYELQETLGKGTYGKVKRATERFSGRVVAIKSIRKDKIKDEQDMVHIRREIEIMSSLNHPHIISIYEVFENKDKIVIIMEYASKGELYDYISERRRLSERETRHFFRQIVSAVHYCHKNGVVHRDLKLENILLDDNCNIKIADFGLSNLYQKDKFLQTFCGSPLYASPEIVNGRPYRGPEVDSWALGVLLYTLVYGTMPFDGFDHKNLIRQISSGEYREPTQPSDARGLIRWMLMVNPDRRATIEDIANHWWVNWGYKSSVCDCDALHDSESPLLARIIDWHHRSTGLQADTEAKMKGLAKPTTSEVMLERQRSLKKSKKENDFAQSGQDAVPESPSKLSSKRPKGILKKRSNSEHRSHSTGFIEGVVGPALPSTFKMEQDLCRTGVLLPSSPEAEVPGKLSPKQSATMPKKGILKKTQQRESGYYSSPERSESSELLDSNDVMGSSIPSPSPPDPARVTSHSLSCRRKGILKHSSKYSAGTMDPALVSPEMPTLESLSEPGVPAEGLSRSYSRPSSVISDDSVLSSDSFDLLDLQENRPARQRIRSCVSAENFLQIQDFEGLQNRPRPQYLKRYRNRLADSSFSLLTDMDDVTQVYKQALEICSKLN
Summary of the method: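 Single-concentration screen across a panel of 85 protein kinases. Activity is expressed as a percentage of control incubations run without inhibitor.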

[2] = biological target: MAP kinase-interacting serine/threonine-protein kinase 1 (Homo sapiens) (UniProt Q9BUB5); test: Inhibition of MNK1 (unknown origin) at 1 uM incubated for 30 mins in presence of [gamma-33P]ATP by multidrop micro reagent based assay relative to control; values are per cent of control
[3] = biological target: T2, Serine/threonine-protein kinase Nek2 (Homo sapiens) (UniProt P51955); test: Inhibition of NEK2a (unknown origin) at 1 uM incubated for 30 mins in presence of [gamma-33P]ATP by multidrop micro reagent based assay relative to control; values are per cent of control
T2 sequence (whole entry): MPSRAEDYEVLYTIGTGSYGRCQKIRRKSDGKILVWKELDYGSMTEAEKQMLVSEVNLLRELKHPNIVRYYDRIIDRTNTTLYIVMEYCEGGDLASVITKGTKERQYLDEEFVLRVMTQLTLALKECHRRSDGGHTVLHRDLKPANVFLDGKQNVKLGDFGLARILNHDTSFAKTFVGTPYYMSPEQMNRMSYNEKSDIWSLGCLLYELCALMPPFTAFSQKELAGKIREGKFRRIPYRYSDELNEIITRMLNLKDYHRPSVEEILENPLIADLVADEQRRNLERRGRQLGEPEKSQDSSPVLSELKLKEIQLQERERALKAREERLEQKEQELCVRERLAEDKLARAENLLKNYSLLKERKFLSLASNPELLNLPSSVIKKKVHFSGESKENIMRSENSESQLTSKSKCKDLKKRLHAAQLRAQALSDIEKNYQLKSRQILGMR

[4] = biological target: T1, NUAK family SNF1-like kinase 1 (Homo sapiens); test: Activity of NUAK1 (unknown origin) at 1 uM incubated for 30 mins in presence of [gamma-33P]ATP by multidrop micro reagent based assay relative to control
[5] = biological target: Insulin receptor-related protein (Homo sapiens) (UniProt P14616); test: Inhibition of IRR (unknown origin) at 10 uM incubated for 30 mins in presence of [gamma-33P]ATP by multidrop micro reagent based assay relative to control
[6] = biological target: Serine/threonine-protein kinase pim-1 (Homo sapiens) (UniProt P11309); test: Inhibition of PIM1 (unknown origin) at 10 uM incubated for 30 mins in presence of [gamma-33P]ATP by multidrop micro reagent based assay relative to control; values are per cent of control
[7] = biological target: Serine/threonine-protein kinase pim-2 (Homo sapiens) (UniProt Q9P1W9); test: Inhibition of PIM2 (unknown origin) at 10 uM incubated for 30 mins in presence of [gamma-33P]ATP by multidrop micro reagent based assay relative to control; values are per cent of control
[8] = biological target: T3, Eukaryotic elongation factor 2 kinase (Homo sapiens) (UniProt O00418); test: Inhibition of EF2K (unknown origin) at 10 uM incubated for 30 mins in presence of [gamma-33P]ATP by multidrop micro reagent based assay relative to control; values are per cent of control
T3 sequence (whole entry): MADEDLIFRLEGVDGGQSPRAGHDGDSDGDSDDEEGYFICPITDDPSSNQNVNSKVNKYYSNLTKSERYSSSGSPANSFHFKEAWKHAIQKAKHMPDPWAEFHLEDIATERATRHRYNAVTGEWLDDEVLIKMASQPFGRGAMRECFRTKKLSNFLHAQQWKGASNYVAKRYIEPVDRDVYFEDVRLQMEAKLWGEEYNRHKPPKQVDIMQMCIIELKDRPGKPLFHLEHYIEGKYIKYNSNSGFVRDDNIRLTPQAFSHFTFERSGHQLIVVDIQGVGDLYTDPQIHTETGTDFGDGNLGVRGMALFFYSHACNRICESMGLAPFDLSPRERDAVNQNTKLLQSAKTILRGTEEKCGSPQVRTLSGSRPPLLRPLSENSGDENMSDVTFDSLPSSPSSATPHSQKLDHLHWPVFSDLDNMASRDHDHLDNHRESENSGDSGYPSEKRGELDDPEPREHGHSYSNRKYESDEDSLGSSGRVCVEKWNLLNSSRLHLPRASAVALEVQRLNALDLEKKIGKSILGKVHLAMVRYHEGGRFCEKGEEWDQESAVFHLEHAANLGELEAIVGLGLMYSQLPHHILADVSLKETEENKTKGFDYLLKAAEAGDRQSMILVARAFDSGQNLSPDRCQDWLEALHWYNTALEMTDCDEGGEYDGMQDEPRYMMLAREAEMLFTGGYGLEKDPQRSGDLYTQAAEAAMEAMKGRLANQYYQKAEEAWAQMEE

MAP kinase-interacting serine/threonine-protein kinase 1 (Homo sapiens), sequence (Q9BUB5 whole entry, looked up): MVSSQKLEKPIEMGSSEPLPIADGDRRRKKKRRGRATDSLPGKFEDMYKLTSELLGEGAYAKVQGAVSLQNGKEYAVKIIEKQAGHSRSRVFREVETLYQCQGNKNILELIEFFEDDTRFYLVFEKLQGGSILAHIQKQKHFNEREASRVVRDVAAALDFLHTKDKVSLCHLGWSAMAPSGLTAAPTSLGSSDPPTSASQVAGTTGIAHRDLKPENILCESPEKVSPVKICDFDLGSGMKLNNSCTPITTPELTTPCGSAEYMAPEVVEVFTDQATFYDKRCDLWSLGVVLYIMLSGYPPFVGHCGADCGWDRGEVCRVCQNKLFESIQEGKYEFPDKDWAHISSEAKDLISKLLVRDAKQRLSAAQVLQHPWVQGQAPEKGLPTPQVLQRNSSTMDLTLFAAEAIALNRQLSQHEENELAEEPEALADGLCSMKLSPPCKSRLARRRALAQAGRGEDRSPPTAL
Serine/threonine-protein kinase pim-1 (Homo sapiens), sequence (P11309 whole entry, looked up): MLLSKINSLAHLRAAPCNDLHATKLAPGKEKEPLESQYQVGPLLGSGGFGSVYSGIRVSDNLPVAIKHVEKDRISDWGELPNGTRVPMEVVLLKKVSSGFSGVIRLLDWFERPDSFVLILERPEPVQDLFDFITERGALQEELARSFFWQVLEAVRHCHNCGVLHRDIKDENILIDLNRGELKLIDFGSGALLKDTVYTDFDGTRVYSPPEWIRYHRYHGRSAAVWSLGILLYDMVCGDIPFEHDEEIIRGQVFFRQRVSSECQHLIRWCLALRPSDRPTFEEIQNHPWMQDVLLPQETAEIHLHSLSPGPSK
Serine/threonine-protein kinase pim-2 (Homo sapiens), sequence (Q9P1W9 whole entry, looked up): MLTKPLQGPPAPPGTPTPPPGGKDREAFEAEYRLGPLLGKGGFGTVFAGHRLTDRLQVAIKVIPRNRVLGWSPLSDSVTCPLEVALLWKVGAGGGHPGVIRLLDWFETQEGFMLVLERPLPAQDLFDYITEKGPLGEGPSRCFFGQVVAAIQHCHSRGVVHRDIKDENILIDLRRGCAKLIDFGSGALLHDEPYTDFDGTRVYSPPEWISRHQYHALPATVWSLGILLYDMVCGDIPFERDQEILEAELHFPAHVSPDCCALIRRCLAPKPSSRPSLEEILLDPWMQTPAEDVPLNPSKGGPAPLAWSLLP
Insulin receptor-related protein (Homo sapiens), sequence (P14616 27-742 limits assumed): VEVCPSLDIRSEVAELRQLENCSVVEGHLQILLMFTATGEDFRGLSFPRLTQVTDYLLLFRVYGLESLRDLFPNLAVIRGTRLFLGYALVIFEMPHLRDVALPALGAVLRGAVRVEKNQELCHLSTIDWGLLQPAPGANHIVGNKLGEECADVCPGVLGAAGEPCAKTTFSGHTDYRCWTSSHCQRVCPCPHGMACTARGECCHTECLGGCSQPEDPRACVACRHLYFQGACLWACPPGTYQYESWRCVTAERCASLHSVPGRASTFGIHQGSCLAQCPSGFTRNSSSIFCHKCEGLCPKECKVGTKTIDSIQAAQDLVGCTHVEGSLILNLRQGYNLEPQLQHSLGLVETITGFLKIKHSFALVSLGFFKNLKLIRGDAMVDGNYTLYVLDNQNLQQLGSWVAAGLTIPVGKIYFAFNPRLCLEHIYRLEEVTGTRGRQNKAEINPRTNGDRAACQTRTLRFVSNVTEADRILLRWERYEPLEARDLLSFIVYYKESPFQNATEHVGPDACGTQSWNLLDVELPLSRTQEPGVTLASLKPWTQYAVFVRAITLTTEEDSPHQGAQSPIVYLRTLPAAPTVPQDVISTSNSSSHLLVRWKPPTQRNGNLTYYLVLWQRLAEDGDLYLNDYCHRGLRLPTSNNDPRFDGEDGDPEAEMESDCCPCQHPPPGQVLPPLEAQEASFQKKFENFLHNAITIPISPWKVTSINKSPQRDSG
Insulin receptor-related protein (Homo sapiens), sequence (P14616 747-1297 limits assumed): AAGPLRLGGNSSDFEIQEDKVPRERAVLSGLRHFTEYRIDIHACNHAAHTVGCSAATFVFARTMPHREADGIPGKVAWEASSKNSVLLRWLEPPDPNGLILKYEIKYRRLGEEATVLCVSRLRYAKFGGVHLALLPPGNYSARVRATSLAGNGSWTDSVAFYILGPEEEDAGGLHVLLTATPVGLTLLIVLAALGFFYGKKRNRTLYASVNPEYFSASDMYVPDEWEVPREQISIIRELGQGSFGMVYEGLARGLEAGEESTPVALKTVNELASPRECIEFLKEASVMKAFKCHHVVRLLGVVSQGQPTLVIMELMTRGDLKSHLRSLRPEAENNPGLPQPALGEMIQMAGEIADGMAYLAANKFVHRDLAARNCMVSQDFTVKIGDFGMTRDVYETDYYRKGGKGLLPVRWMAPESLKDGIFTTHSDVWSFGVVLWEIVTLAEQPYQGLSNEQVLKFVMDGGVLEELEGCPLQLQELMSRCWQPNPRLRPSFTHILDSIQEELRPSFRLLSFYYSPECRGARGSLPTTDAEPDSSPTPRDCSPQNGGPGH

Row | SMILES | inhibition [1] [%] | residual activity [2] [%] | residual activity [3] [%] | residual activity [4] [%] | inhibition [5] [%] | residual activity [6] [%] | residual activity [7] [%] | residual activity [8] [%]
1 | CC1=C(C(=O)Nc2cc3cn[nH]c3cc2F)C(c2ccc(C(F)(F)F)cc2)CC(=O)N1 (stereo unspecified) | 51 | 91 | 106 |  |  |  |  | 
2 | Cc1cncc2cccc(S(=O)(=O)N3CCCNC[C@@H]3C)c12 | 51 | 50 | 99 |  |  |  |  | 
3 | CCN(CC)CCNC(=O)c1c(C)[nH]c(/C=C2\C(=O)Nc3ccc(F)cc32)c1C |  |  |  | 15 |  |  |  | 
4 | CCn1c(-c2nonc2N)nc2cnc(Oc3cccc(NC(=O)c4ccc(OCCN5CCOCC5)cc4)c3)cc21 [GSK-269962A] |  |  |  | 39 |  |  |  | 
5 | C[C@@H](N)[C@H]1CC[C@H](C(=O)Nc2ccncc2)CC1 |  |  |  |  | 91 | 94 | 102 | 81
6 | O=S(=O)(c1cccc2cnccc12)N1CCCNCC1 [FASUDIL] |  |  |  |  | 86 | 84 | 111 | 120
